Series [1] deals with Mus musculus. Put plainly: Potentiation of serum IgG/recombinant Porphyromonas gingivalis HagB induced-immune response in BALB/c mouse at 100 ug, sc immunized on day 14 and 28 after 42 days by ELISA. The series is classed as functional, organism-based. In short, it runs like this:
(§1)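 Mice from Frederick Cancer Research were immunized with rHagB plus adjuvant (100 or 50 μg; adjuvant given at 1.0 mg/mL as solution or suspension with antigen). Retro-orbital blood was collected before and after immunization, and serum was stored at −20 °C. ELISA plates were coated with rHagB (1 μg/mL) in borate buffered saline pH 8.2; serial two-fold serum dilutions were run in duplicate.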
On the technique in general: ELISA stands for enzyme-linked immunosorbent assay.

For series [2], the system named is Mus musculus. Put plainly: Potentiation of recombinant Porphyromonas gingivalis HagB induced Th1/Th2 immune response in BALB/c mouse assessed as increase in IgG1 levels at 100 ug, sc measured at week 4 by ELISA. The series is classed as functional, organism-based. Put shortly:
as §1

Series [3] relates to Mus musculus. Put plainly: Potentiation of recombinant Porphyromonas gingivalis HagB induced Th1/Th2 immune response in BALB/c mouse assessed as increase in IgG2a levels at 100 ug, sc measured at week 4 and 6 by ELISA. The series is classed as functional, organism-based. Put shortly: as §1
Series [4] can be described thus: Toxicity in BALB/c mouse assessed as effect on body weight at 100 ug, sc measured after 41 days. To be noted: in vivo, 984 h. The series is classed as organism-based. In short, it runs like this: (§2)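 Mice were weighed before each immunization and on day 42 after the last immunization. Adjuvant was given with rHagB antigen at 100 μg, or at 50 μg for one group.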

The subject of series [5] is Mus musculus. Put plainly: Potentiation of recombinant Porphyromonas gingivalis HagB induced Th1/Th2 immune response in BALB/c mouse assessed as increase in IgG1 levels at 50 ug, sc measured at week 4 and 6 by ELISA. The series is classed as functional, organism-based. In short, it runs like this:
as §1

Series [6] has as its system Mus musculus. Put plainly: Potentiation of serum IgG/recombinant Porphyromonas gingivalis HagB induced immune response n BALB/c mouse at 100 ug, sc immunized on day 14 and 28 measured week 4 and 6 post immunization by ELISA. The series is classed as functional, organism-based. Put shortly: as §1
The nature of series [7]: Toxicity in BALB/c mouse assessed as effect on body weight at 50 to 100 ug, sc measured after 41 days. The series is classed as organism-based. As to conditions: in vivo, 984 h. In short, it runs like this: as §2
The test system of series [8] is Mus musculus. Put plainly: Potentiation of recombinant Porphyromonas gingivalis HagB induced Th1/Th2 immune response in BALB/c mouse assessed as increase in IgG2a levels at 50 ug, sc measured at week 4 and 6 by ELISA. The series is classed as functional, organism-based. Put shortly: as §1
Series [9] relates to Mus musculus. The series can be described thus: Potentiation of recombinant Porphyromonas gingivalis HagB induced Th1/Th2 immune response in BALB/c mouse assessed as increase in IgG1 levels at 100 ug, sc measured at week 4 and 6 by ELISA. The series is classed as functional, organism-based. In short, it runs like this: as §1

Molecules are shown by their SMILES. Active and inactive are the calls of the source. No cut-off for these calls is given here.

As to `CCCCCCCCCCCCNC(=O)[C@H]1O[C@@H](O[C@H]2CC[C@]3(C)[C@H]4CC=C5[C@@H]6CC(C)(C)CC[C@]6(C(=O)O[C@@H]6O[C@H](C)[C@H](O)[C@H](O)[C@H]6O[C@@H]6O[C@@H](C)[C@H](O[C@@H]7OC[C@@H](O)[C@H](O[C@@H]8OC[C@](O)(CO)[C@H]8O)[C@H]7O)[C@@H](O)[C@H]6O)[C@H](O)C[C@@]5(C)[C@]4(C)CC[C@H]3[C@]2(C)C=O)[C@H](O[C@@H]2O[C@H](CO)[C@H](O)[C@H](O)[C@H]2O)[C@@H](O[C@@H]2OC[C@@H](O)[C@H](O)[C@H]2O)[C@@H]1O`, the outcome in series [1], in series [2] and in series [3] was inactive. Moreover, the Activity entry in series [4] is “Non-Toxic”.
Turning to `CCCCCCCCCCCCNC(=O)[C@H]1O[C@@H](O[C@H]2CC[C@]3(C)[C@H]4CC=C5[C@@H]6CC(C)(C)CC[C@]6(C(=O)O[C@@H]6O[C@H](C)[C@H](O)[C@H](O)[C@H]6O[C@@H]6O[C@@H](C)[C@H](O[C@@H]7OC[C@@H](O)[C@H](O[C@@H]8OC[C@@H](O)[C@H](O)[C@H]8O)[C@H]7O)[C@@H](O[C@@H]7O[C@H](CO)[C@@H](O)[C@H](O)[C@H]7O)[C@H]6O)[C@H](O)C[C@@]5(C)[C@]4(C)CC[C@H]3[C@]2(C)C=O)[C@H](O[C@@H]2O[C@H](CO)[C@H](O)[C@H](O)[C@H]2O)[C@@H](O[C@@H]2OC[C@@H](O)[C@H](O)[C@H]2O)[C@@H]1O`, the result in series [1], in series [5], in series [3], in [6], in [8] and in series [9] was Active. The Activity result in [7] was “Non-Toxic”.
